Results from ChEMBL document CHEMBL1142303, “Imidazo[2,1-b]thiazole system: a scaffold endowing dihydropyridines with selective cardiodepressant activity” (J Med Chem, 2008).
Activity calls are given as the source filed them. The rule behind the calls is not given here.

Tests used:
Cavia porcellus [1] = species: Cavia porcellus; assay: Activity at L type calcium channel in K+ depolarized guinea pig aortic strip assessed as inhibition of calcium induced contraction at 50 uM; format: tissue-based; set-up: scale not given: the % may be the effect or the level left; settings: Aorta
Summary of the method: (§1)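 Guinea-pig aortic strips depolarized with 80 mM K+. Drugs added cumulatively. Readout is percent inhibition of calcium-induced contraction, n = 5–6. Control versus treated values tested at each concentration by Student's t-test, P < 0.05.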

Cavia porcellus [2] = species: Cavia porcellus; assay: Chronotropic activity at L type calcium channel in guinea pig right atrium assessed as decrease in spontaneous beating at 10 uM relative to control; format: tissue-based; set-up: scale not given: the % may be the effect or the level left; settings: Cardiac atrium
Cavia porcellus [3] = species: Cavia porcellus; assay: Activity at L type calcium channel in K+ depolarized guinea pig longitudinal smooth muscle assessed as inhibition of calcium induced contraction at 10 uM; set-up: scale not given: the % may be the effect or the level left
Heart [4] = assay: Cardiovascular activity in perfused guinea pig heart assessed as change in coronary perfusion pressure at 10 uM by ECG; format: functional, Cavia porcellus
Summary of the method: (§2)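 Perfused guinea-pig heart. Percentage change from basal value at the highest concentration tested, 10 µM. Parameters: +(dP/dt)max, heart rate, coronary perfusion pressure, PR interval and QT interval from ECG.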

Heart [5] = assay: Cardiovascular activity in perfused guinea pig heart assessed as change in heart rate at 10 uM by ECG; format: functional, Cavia porcellus; summary of the method: as §2
Heart [6] = assay: Cardiovascular activity in perfused guinea pig heart assessed as change in maximal rate of rise in left ventricular pressure at 10 uM by ECG; format: functional, Cavia porcellus; summary of the method: as §2
[7] = Activity at L type calcium channel in K+ depolarized guinea pig longitudinal smooth muscle assessed as inhibition of calcium induced contraction; set-up: species or system Cavia porcellus
Heart [8] = assay: Cardiovascular activity in perfused guinea pig heart assessed as change in atrioventricular conduction time at 10 uM by ECG; format: functional, Cavia porcellus; summary of the method: as §2
Cavia porcellus [9] = species: Cavia porcellus; assay: Inotropic activity at L type calcium channel in guinea pig left atrium assessed as decrease in tension at 1 uM relative to control; format: tissue-based; set-up: scale not given: the % may be the effect or the level left; settings: Cardiac atrium
[10] = Displacement of (+)-[5-methyl-3H][…] from L type calcium channel in guinea pig heart ventricles; set-up: species or system Cavia porcellus
Summary of the method: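 Guinea-pig ventricular membranes incubated with 0.5 nM (+)-[5-methyl-3H]PN200-110 and test compounds at 0.1–50 µM in a competitive radioligand assay. Ki and IC50 reported as mean ± S.E.M. Student's t-test, significance P < 0.001.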

Heart [11] = assay: Cardiovascular activity in perfused guinea pig heart assessed as change in ventricular repolarization time at 10 uM by ECG; format: functional, Cavia porcellus; summary of the method: as §2
[12] = Inotropic activity at L type calcium channel in guinea pig left atrium assessed as decrease in tension; format: tissue-based; settings: Cavia porcellus, Cardiac atrium
Summary of the method: (§3)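 Guinea-pig atria: left atrium driven at 1 Hz for inotropy, spontaneously beating right atrium for chronotropy. Increasing cumulative doses, readout is percent decrease. EC50 (inotropic) and EC30 (chronotropic) by Litchfield–Wilcoxon probit analysis on log concentration–response curves, n = 6–7. Not calculated when the maximum effect was below 50%.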

HEK293 [13] = assay: (§4) Displacement of (+)-[5-methyl-3H][…] from L type calcium channel Cav1.2b in rabbit expressed in HEK293 cells; format: cell-based; settings: Oryctolagus cuniculus
Summary of the method: (§5)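 Intact HEK-293 cells transfected with rabbit Cav1.2a (α1C-a) or Cav1.2b (α1C-b) plasmid, labelled with (+)-[5-methyl-3H]PN200-110. Nonspecific binding about 10–20% of total. IC50 is mean ± S.E.M. of three independent experiments.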

Cavia porcellus [14] = species: Cavia porcellus; assay: Activity at L type calcium channel in K+ depolarized guinea pig aortic strip assessed as inhibition of calcium induced contraction at 5 uM; format: tissue-based; set-up: scale not given: the % may be the effect or the level left; settings: Aorta; summary of the method: as §1
Cavia porcellus [15] = species: Cavia porcellus; assay: Chronotropic activity at L type calcium channel in guinea pig right atrium assessed as decrease in spontaneous beating at 1 uM relative to control; format: tissue-based; set-up: scale not given: the % may be the effect or the level left; settings: Cardiac atrium
Cavia porcellus [16] = species: Cavia porcellus; assay: Inotropic activity at L type calcium channel in guinea pig left atrium assessed as decrease in tension at 10 uM relative to control; format: tissue-based; set-up: scale not given: the % may be the effect or the level left; settings: Cardiac atrium
Cavia porcellus [17] = species: Cavia porcellus; assay: Chronotropic activity at L type calcium channel in guinea pig right atrium assessed as decrease in spontaneous beating; format: tissue-based; settings: Cardiac atrium; summary of the method: as §3
HEK293 [18] = assay: (§6) Displacement of (+)-[5-methyl-3H][…] from L type calcium channel Cav1.2a in rabbit expressed in HEK293 cells; format: cell-based; settings: Oryctolagus cuniculus; summary of the method: as §5
[19] = as §4; format: cell-based, Oryctolagus cuniculus; summary of the method: as §5
Heart [20] = assay: Cardiovascular activity in perfused guinea pig heart assessed as change in ventricular repolarization time at 10 nM by ECG; format: functional, Cavia porcellus
Summary of the method: (§7)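 Guinea-pig heart: values are % change from basal. Parameters are +(dP/dt)max, heart rate, coronary perfusion pressure, PR and QT intervals. Highest concentration tested 10 µM.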

Heart [21] = assay: Cardiovascular activity in perfused guinea pig heart assessed as change in atrioventricular conduction time at 1 uM by ECG; format: functional, Cavia porcellus
Heart [22] = assay: Cardiovascular activity in perfused guinea pig heart assessed as change in maximal rate of rise in left ventricular pressure at 10 nM by ECG; format: functional, Cavia porcellus; summary of the method: as §7
Heart [23] = assay: Cardiovascular activity in perfused guinea pig heart assessed as change in coronary perfusion pressure at 1 uM by ECG; format: functional, Cavia porcellus; summary of the method: as §7
Cavia porcellus [24] = species: Cavia porcellus; assay: Chronotropic activity at L type calcium channel in guinea pig right atrium assessed as decrease in spontaneous beating at 0.1 uM relative to control; format: tissue-based; set-up: scale not given: the % may be the effect or the level left; settings: Cardiac atrium
Summary of the method: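 Spontaneously beating guinea-pig right atrium: % decrease in rate vs control. Drugs added cumulatively at increasing concentrations, compared with control at each concentration (Student's t-test, P<0.05). Mean ± S.E.M.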

Cavia porcellus [25] = species: Cavia porcellus; assay: Activity at L type calcium channel in K+ depolarized guinea pig longitudinal smooth muscle assessed as inhibition of calcium induced contraction at 5 nM; set-up: scale not given: the % may be the effect or the level left
Cavia porcellus [26] = species: Cavia porcellus; assay: Activity at L type calcium channel in K+ depolarized guinea pig aortic strip assessed as inhibition of calcium induced contraction at 1 uM; format: tissue-based; set-up: scale not given: the % may be the effect or the level left; settings: Aorta
Summary of the method: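 Guinea-pig aortic strips depolarized with K+ (80 mM); % inhibition of Ca2+-induced contraction vs control. Drugs added cumulatively, compared with control at each concentration (Student's t-test, P<0.05). Mean ± S.E.M.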

Heart [27] = assay: Cardiovascular activity in perfused guinea pig heart assessed as change in heart rate at 10 nM by ECG; format: functional, Cavia porcellus; summary of the method: as §7
[28] = as §6; format: cell-based, Oryctolagus cuniculus; summary of the method: as §5

COC(=O)C1=C(C)NC(C)=C(C(=O)OC)C1c1c(Cl)nc2sc(C)cn12
Activity (Cavia porcellus [1]): 19%
Activity (Cavia porcellus [2]): 22%
Activity (Cavia porcellus [3]): 93%
Activity (Heart [4]): 14%
Activity (Heart [5]): 6%
Activity (Heart [6]): -35%
IC50 [7]: 2060 nM
Activity (Heart [8]): 61%
Activity (Cavia porcellus [9]): 63%
Log Ki [10]: < -5
Activity (Heart [11]): -16%
EC50 [12]: 56 nM

COC(=O)C1=C(C)NC(C)=C(C(=O)OC)C1c1c(C(F)(F)F)nc2sccn12
Activity (HEK293 [13]): inactive
Activity (Cavia porcellus [14]): 34%
Activity (Cavia porcellus [15]): 54%
Activity (Cavia porcellus [16]): 90%
EC30 (Cavia porcellus [17]): 570 nM
Log Ki [10]: -5.35
EC50 [12]: 71 nM
Activity (HEK293 [18]): inactive

COC(=O)C1=C(C)NC(C)=C(C(=O)OC)C1c1ccccc1[N+](=O)[O-] [NIFEDIPINE]
IC50 [19]: 3.6 nM
Activity (Heart [20]): 37%
Activity (Heart [21]): 66%
Activity (Heart [22]): -96%
Activity (Heart [23]): -36%
Activity (Cavia porcellus [24]): 85%
Activity (Cavia porcellus [16]): 97%
Activity (Cavia porcellus [25]): 70%
EC30 (Cavia porcellus [17]): 25 nM
Log Ki [10]: -8.83
Activity (Cavia porcellus [26]): 82%
EC50 [12]: 260 nM
Activity (Heart [27]): -60%
IC50 [28]: 45 nM
